From ChEMBL document CHEMBL1139347, “Total synthesis and cytoprotective properties of dykellic acid” (J Med Chem, 2009)
Values belong to the compound of their own block, whether it stands above or below them. Active and inactive are the calls of the source. The rule behind the calls is not given here.

Key:
[1] = test system: U-937; assay: Cytoprotective activity against 1.5 uM etoposide-induced cell death in human U937 cells pretreated for 5 hrs measured after 24 hrs by cell flow cytometry using propidium iodide staining relative to control; assay type: functional, cell-based
How it was run: (§1)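 U-937 suspension cells preincubated 5 h across a concentration range, then challenged with etoposide (final 1.5 µM) or rotenone (final 5 µM). Death scored 24 h later by propidium iodide staining and flow cytometry. Percent protection derived from live-cell fraction relative to vehicle-only and toxin-only controls. SDM from n = 3, each run in triplicate.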

[2] = test system: U-937; assay: Cytoprotective activity against 20 uM rotenone-induced intracellular ROS production in human U937 cells at 100 uM pretreated for 5 hrs by dihydroethidium dye reduction assay; assay type: functional, cell-based
How it was run: (§2)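 U-937 cells exposed 5 h to a range of test concentrations or α-tocopherol (100 µM), then rotenone added (final 20 µM). After 40 min, dichlorodihydrofluorescein diacetate (peroxides) or dihydroethidium (superoxide, forming ethidium) added, and cellular fluorescence read by flow cytometry. Compared with vehicle+rotenone control. SDM from n = 3, each in triplicate.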

[3] = test system: U-937; assay: Cytoprotective activity against 20 uM rotenone-induced intracellular ROS production in human U937 cells at 100 uM pretreated for 5 hrs by 2,7-dichlorodihydrofluorescein dye reduction assay; assay type: functional, cell-based; how it was run: as §2
[4] = test system: U-937; assay: Cytoprotective activity against 5 uM rotenone-induced cell death in human U937 cells pretreated for 5 hrs measured after 24 hrs by cell flow cytometry using propidium iodide staining relative to control; assay type: functional, cell-based; how it was run: as §1
[5] = molecular target: T1, Caspase-3 (Homo sapiens) (UniProt P42574); assay: Inhibition of recombinant caspase 3 activity expressed in Escherichia coli BL21 (DE3) assessed as p-nitroaniline release using Ac-DEVD-pNA substrate up to 100 uM
T1 sequence (whole entry): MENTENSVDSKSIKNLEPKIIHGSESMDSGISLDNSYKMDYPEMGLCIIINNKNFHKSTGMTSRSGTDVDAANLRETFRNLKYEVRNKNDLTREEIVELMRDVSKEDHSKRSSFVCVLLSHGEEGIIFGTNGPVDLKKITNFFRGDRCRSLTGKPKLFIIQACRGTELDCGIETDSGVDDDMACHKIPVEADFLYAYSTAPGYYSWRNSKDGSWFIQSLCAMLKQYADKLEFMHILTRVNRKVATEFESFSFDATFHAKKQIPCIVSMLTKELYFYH
How it was run: (§3)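 Recombinant purified caspase-3, -6, -7 and -8 were run as full Michaelis-Menten curves (velocity vs substrate concentration) at several test concentrations up to 100 µM. Hydrolytic pNA release was followed from enzyme-specific tetrapeptide substrates: Ac-DEVD-pNA for caspase-3 and -7, Ac-VEID-pNA for caspase-6, Ac-IETD-pNA for caspase-8. Kinetics given as kcat/KM.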

[6] = test system: U-937; assay: Cytoprotective activity against 50 uM N-methyl-N'-nitro-N-nitrosoguanidine-induced cell death in human U937 cells pretreated for 5 hrs measured after 24 hrs by cell flow cytometry using propidium iodide staining relative to control; assay type: functional, cell-based
How it was run: (§4)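 Protection of U-937 cells against H2O2 or MNNG: 5 h preincubation with a range of concentrations before toxin addition, then viability measured after 24 h by propidium iodide staining and flow cytometry. Reported as percent protection versus vehicle-only and toxin-only control cells.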

[7] = test system: U-937; assay: Antiapoptotic activity in human U937 cells assessed as reduction of 1.5 uM etoposide-induced caspase-3/7 like activity at 100 nM pretreated for 5 hrs measured after 24 hrs relative to control; assay type: functional, cell-based
How it was run: (§5)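 U-937 cells pretreated 5 h with Z-VAD-fmk (100 nM) or a range of test concentrations, then etoposide added (final 1.5 µM) for 24 h. Cells moved to caspase assay buffer, lysed, and given Ac-DEVD-pNA (final 200 µM). pNA release per minute read at 405 nm. DMSO 1% in all wells. Vehicle+etoposide set to 1.0, vehicle alone set to 0. Triplicate, representative of three experiments.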

[8] = molecular target: T2, Caspase-7 (Homo sapiens) (UniProt P55210); assay: Inhibition of recombinant caspase 7 activity expressed in Escherichia coli BL21 (DE3) assessed as p-nitroaniline release using Ac-DEVD-pNA substrate up to 100 uM; how it was run: as §3
T2 sequence (whole entry): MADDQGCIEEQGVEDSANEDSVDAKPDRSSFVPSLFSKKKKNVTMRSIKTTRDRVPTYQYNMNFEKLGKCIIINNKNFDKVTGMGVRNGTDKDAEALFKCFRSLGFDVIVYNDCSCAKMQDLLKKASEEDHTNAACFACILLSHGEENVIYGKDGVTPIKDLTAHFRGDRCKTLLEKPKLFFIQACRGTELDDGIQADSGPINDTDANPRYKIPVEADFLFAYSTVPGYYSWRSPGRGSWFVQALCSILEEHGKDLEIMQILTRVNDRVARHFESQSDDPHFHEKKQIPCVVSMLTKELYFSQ

[9] = molecular target: Caspase-8 (Homo sapiens) (UniProt Q14790); assay: Inhibition of recombinant caspase 8 activity expressed in Escherichia coli BL21 (DE3) assessed as p-nitroaniline release using Ac-IETD-pNA substrate up to 100 uM; how it was run: as §3
Caspase-8 (Homo sapiens), sequence (Q14790 217-374 limits assumed): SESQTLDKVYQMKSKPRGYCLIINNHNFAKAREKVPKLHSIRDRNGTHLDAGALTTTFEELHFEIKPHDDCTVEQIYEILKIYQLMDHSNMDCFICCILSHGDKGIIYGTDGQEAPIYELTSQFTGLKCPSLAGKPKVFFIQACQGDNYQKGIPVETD
Caspase-8 (Homo sapiens), sequence (Q14790 385-479 limits assumed): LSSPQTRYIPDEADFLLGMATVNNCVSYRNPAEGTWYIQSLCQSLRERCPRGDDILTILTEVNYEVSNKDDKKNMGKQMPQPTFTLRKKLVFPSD

[10] = test system: U-937; assay: Cytoprotective activity against 50 uM H2O2-induced cell death in human U937 cells pretreated for 5 hrs measured after 24 hrs by cell flow cytometry using propidium iodide staining relative to control; assay type: functional, cell-based; how it was run: as §4
[11] = molecular target: T3, Caspase-6 (Homo sapiens) (UniProt P55212); assay: Inhibition of recombinant caspase 6 activity expressed in Escherichia coli BL21 (DE3) assessed as p-nitroaniline release using Ac-VEID-pNA substrate up to 100 uM; how it was run: as §3
T3 sequence (whole entry): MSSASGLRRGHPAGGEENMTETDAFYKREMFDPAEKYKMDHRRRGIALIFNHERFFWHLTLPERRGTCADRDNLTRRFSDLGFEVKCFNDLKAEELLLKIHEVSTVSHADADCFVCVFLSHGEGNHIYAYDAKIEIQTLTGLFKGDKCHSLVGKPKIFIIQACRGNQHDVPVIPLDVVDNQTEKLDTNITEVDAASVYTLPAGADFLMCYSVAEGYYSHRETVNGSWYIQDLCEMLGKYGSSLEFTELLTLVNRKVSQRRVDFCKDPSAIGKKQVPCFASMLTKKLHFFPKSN

[12] = test system: U-937; assay: Antiapoptotic activity in human U937 cells assessed as reduction of 1.5 uM etoposide-induced caspase-3/7 like activity pretreated for 5 hrs measured after 24 hrs relative to control; assay type: functional, cell-based; how it was run: as §5

Structure (SMILES): C=C1C=C(CCC(=O)OC)C(=O)OC1CCCCC (centres undefined)
- Activity [1]: inactive

Structure (SMILES): C=C1C=CC(=O)OC1CCCCC (centres undefined)
- Activity [1]: inactive

Structure (SMILES): C=C1C=C(CCC(=O)O)C(=O)OC1/C=C/C=CC (centres undefined)
- Activity [1]: Active

Structure (SMILES): C=C1C=CC(=O)OC1/C=C/C=C/C (centres undefined)
- Activity [1]: inactive

Structure (SMILES): Cc1c(C)c2c(c(C)c1O)CC[C@@](C)(CCC[C@H](C)CCC[C@H](C)CCCC(C)C)O2
- Activity [2]: Active
- Activity [3]: Active

Structure (SMILES): C=C1C=CC(=O)OC1/C=C/CCC (centres undefined)
- Activity [1]: inactive

- Activity [5]: inactive
- Activity [8]: inactive
- Activity [9]: inactive
- Activity [11]: inactive
Structure (SMILES): C=C1C=C(CCC(=O)O)C(=O)OC1/C=C/C=C/C (centres undefined)
- Activity [4]: Dose-dependent effect
- Activity [2]: inactive
- Activity [6]: Dose-dependent effect
- Activity [7]: inactive
- Activity [3]: inactive
- Activity [10]: inactive
- Activity [12]: Active

Structure (SMILES): C=C1C=C(CCC(=O)OC)C(=O)OC1/C=C/C=C/C (centres undefined)
- Activity [1]: inactive
